Several values for one entry are separate records, joined by “and”; a condition that tells them apart may be missing. Equal entries are not always repeated.
Test system: HEK-293T
Experiment: Multiplex assay against HEK293T
Type: toxicity, cell-based
Conditions: human
How it was run: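 Cells were classed with CellPathfinder machine-learning gating, first as Hoechst high-intensity objects or normal cells, then (normal cells) as healthy, pyknosed or fragmented nuclei, and finally (pyknosed cells) as mitotic or apoptotic. Staining of live cells at seeding used Hoechst33342, BioTracker Green Microtubule Cytoskeleton Dye, MitoTracker Red and Annexin V Alexa Fluor 680, with imaging on a CQ1 microscope at 37°C and 5% CO2 after compound addition. Tubulin, mitochondrial-mass and membrane-permeability phenotypes are per cents of healthy-nucleus cells.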

[1] = 12 h, 1 µM, compound concentration 1 uM
[2] = 12 h, 10 µM, compound concentration 10 uM
[3] = 24 h, 1 µM, compound concentration 1 uM
[4] = 24 h, 10 µM, compound concentration 10 uM
[5] = 48 h, 1 µM, compound concentration 1 uM
[6] = 48 h, 10 µM, compound concentration 10 uM

CCCN1CCC[C@@H]2Cc3n[nH]cc3C[C@H]21.Cl [QUINPIROLE HYDROCHLORIDE]
Population Apoptotic (%) [1]: 32% and 63% | Population Fragmented Nuclei (%) [1]: 6% and 4% | Population Healthy Nuclei (%) [1]: 84% and 82% | Population Hoechst High Intensity Objects (%) [1]: 6% and 3% | Population Membrane Permeable-Phenotype (%) [1]: 0% | Population Mitochondria Different-Phenotype (%) [1]: 37% and 67% | Population Mitotic Cells (%) [1]: 67% and 36% | Population Normal (%) [1]: 93% and 96% | Population Pyknosed Nuclei (%) [1]: 9% and 12% | Population Tubulin-Different-Phenotype (%) [1]: 22% and 26% | Total Cell Count [1]: 447 and 294 | Population Apoptotic (%) [2]: 55% and 46% | Population Fragmented Nuclei (%) [2]: 11% and 5% | Population Healthy Nuclei (%) [2]: 72% and 78% | Population Hoechst High Intensity Objects (%) [2]: 9% and 5% | Population Membrane Permeable-Phenotype (%) [2]: 0% | Population Mitochondria Different-Phenotype (%) [2]: 53% and 69% | Population Mitotic Cells (%) [2]: 44% and 53% | Population Normal (%) [2]: 90% and 94% | Population Pyknosed Nuclei (%) [2]: 15% and 16% | Population Tubulin-Different-Phenotype (%) [2]: 40% and 26% | Total Cell Count [2]: 381 and 312 | Population Apoptotic (%) [3]: 30% and 29% | Population Fragmented Nuclei (%) [3]: 12% and 8% | Population Healthy Nuclei (%) [3]: 79% and 81% | Population Hoechst High Intensity Objects (%) [3]: 3% and 2% | Population Membrane Permeable-Phenotype (%) [3]: 0% | Population Mitochondria Different-Phenotype (%) [3]: 17% and 37% | Population Mitotic Cells (%) [3]: 70% | Population Normal (%) [3]: 96% and 97% | Population Pyknosed Nuclei (%) [3]: 8% and 9% | Population Tubulin-Different-Phenotype (%) [3]: 14% and 16% | Total Cell Count [3]: 600 and 390 | Population Apoptotic (%) [4]: 45% and 43% | Population Fragmented Nuclei (%) [4]: 10% and 7% | Population Healthy Nuclei (%) [4]: 77% and 78% | Population Hoechst High Intensity Objects (%) [4]: 4% and 2% | Population Membrane Permeable-Phenotype (%) [4]: 0% | Population Mitochondria Different-Phenotype (%) [4]: 38% and 43% | Population Mitotic Cells (%) [4]: 54% and 56% | Population Normal (%) [4]: 95% and 97% | Population Pyknosed Nuclei (%) [4]: 11% and 13% | Population Tubulin-Different-Phenotype (%) [4]: 27% and 13% | Total Cell Count [4]: 529 and 406 | Population Apoptotic (%) [5]: 21% and 33% | Population Fragmented Nuclei (%) [5]: 16% and 11% | Population Healthy Nuclei (%) [5]: 76% and 84% | Population Hoechst High Intensity Objects (%) [5]: 1% and 2% | Population Membrane Permeable-Phenotype (%) [5]: 1% | Population Mitochondria Different-Phenotype (%) [5]: 9% and 19% | Population Mitotic Cells (%) [5]: 78% and 66% | Population Normal (%) [5]: 98% | Population Pyknosed Nuclei (%) [5]: 6% and 4% | Population Tubulin-Different-Phenotype (%) [5]: 10% and 8% | Total Cell Count [5]: 1105 and 649 | Population Apoptotic (%) [6]: 40% and 33% | Population Fragmented Nuclei (%) [6]: 15% and 13% | Population Healthy Nuclei (%) [6]: 78% and 80% | Population Hoechst High Intensity Objects (%) [6]: 2% and 1% | Population Membrane Permeable-Phenotype (%) [6]: 1% and 0% | Population Mitochondria Different-Phenotype (%) [6]: 23% and 28% | Population Mitotic Cells (%) [6]: 59% and 66% | Population Normal (%) [6]: 97% and 98% | Population Pyknosed Nuclei (%) [6]: 6% | Population Tubulin-Different-Phenotype (%) [6]: 15% and 13% | Total Cell Count [6]: 772 and 654

COCCNc1cc(NC(=O)N2CCCc3cc(CN4CCN(C)CC4=O)c(C=O)nc32)ncc1C#N [FGF401]
Population Apoptotic (%) [1]: 5.7% and 11.57% | Population Fragmented Nuclei (%) [1]: 1.49% and 2.8% | Population Hoechst High Intensity Objects (%) [1]: 0% | Population Membrane Permeable-Phenotype (%) [1]: 1.74% and 5.56% | Population Mitotic Cells (%) [1]: 94.3% and 88.43% | Population Normal (%) [1]: 100% | Population Pyknosed Nuclei (%) [1]: 47.16% and 84.62% | Population Tubulin-Different-Phenotype (%) [1]: 6.4% and 11.11% | Total Cell Count [1]: 335 and 143 | Population Fragmented Nuclei (%) [2]: 2.52% and 7.02% | Population Hoechst High Intensity Objects (%) [2]: 0% | Population Membrane Permeable-Phenotype (%) [2]: 0.56% and 0% | Population Mitochondria Different-Phenotype (%) [2]: 28.09% and 26.67% | Population Mitotic Cells (%) [2]: 94.7% and 80.22% | Population Normal (%) [2]: 100% | Population Pyknosed Nuclei (%) [2]: 41.51% and 79.82% | Total Cell Count [2]: 318 and 114 | Population Apoptotic (%) [3]: 13.08% and 17.17% | Population Fragmented Nuclei (%) [3]: 0.93% and 3.47% | Population Healthy Nuclei (%) [3]: 74.95% and 27.78% | Population Hoechst High Intensity Objects (%) [3]: 0% | Population Membrane Permeable-Phenotype (%) [3]: 1.49% and 2.5% | Population Mitochondria Different-Phenotype (%) [3]: 17.33% and 12.5% | Population Mitotic Cells (%) [3]: 86.92% and 82.83% | Population Normal (%) [3]: 100% | Population Pyknosed Nuclei (%) [3]: 24.12% and 68.75% | Population Tubulin-Different-Phenotype (%) [3]: 19.8% and 10% | Population Apoptotic (%) [4]: 12.61% and 19.59% | Population Fragmented Nuclei (%) [4]: 1.6% and 5.3% | Population Hoechst High Intensity Objects (%) [4]: 0% | Population Membrane Permeable-Phenotype (%) [4]: 1.05% and 3.57% | Population Mitochondria Different-Phenotype (%) [4]: 16.84% and 25% | Population Mitotic Cells (%) [4]: 87.39% and 80.41% | Population Normal (%) [4]: 100% | Population Tubulin-Different-Phenotype (%) [4]: 19.21% and 17.86% | Population Apoptotic (%) [5]: 7.89% and 20.99% | Population Fragmented Nuclei (%) [5]: 2.1% and 1.11% | Population Healthy Nuclei (%) [5]: 85.6% and 53.89% | Population Hoechst High Intensity Objects (%) [5]: 0% | Population Membrane Permeable-Phenotype (%) [5]: 6.24% and 0% | Population Mitochondria Different-Phenotype (%) [5]: 18.81% and 29.9% | Population Mitotic Cells (%) [5]: 92.11% and 79.01% | Population Normal (%) [5]: 100% | Population Fragmented Nuclei (%) [6]: 3.22% and 0% | Population Healthy Nuclei (%) [6]: 84.41% and 59.29% | Population Hoechst High Intensity Objects (%) [6]: 0% and 0.71% | Population Membrane Permeable-Phenotype (%) [6]: 4.23% and 1.2% | Population Mitochondria Different-Phenotype (%) [6]: 18.89% and 40.96% | Population Mitotic Cells (%) [6]: 94.37% and 80.7% | Population Normal (%) [6]: 100% and 99.29%
